In ChEMBL document CHEMBL1141647, “Novel ofloxacin derivatives: synthesis, antimycobacterial and toxicological evaluation” (Bioorg Med Chem Lett, 2008):
Converted amounts (≈) assume the structure as drawn.

Legend:
[1] = tested on: Mycobacterium tuberculosis; assay: Antimycobacterial activity against Mycobacterium tuberculosis ATCC 35801 infected CD1 mouse lungs assessed as viable organisms at 25 mg/kg, ip after 35 days relative to control; type: functional; conditions: route intraperitoneal
In short: (§1)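 CD-1 mice infected intravenously with M. tuberculosis ATCC 35801; intraperitoneal treatment started 10 days after inoculation and continued for 10 days. At 35 days postinfection, spleens and right lungs were removed aseptically and viable organisms counted (log CFU). Counts were compared with vehicle-treated controls.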

[2] = tested on: Mycobacterium tuberculosis; assay: Antimycobacterial activity against Mycobacterium tuberculosis ATCC 35801 infected CD1 mouse spleen assessed as viable organisms at 25 mg/kg, ip after 35 days relative to control; type: functional; conditions: route intraperitoneal; in short: as §1
Vero = assay: Cytotoxicity against african green monkey Vero cells after 72 hrs by MTT assay; type: cell-based; conditions: Chlorocebus sabaeus
In short: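 Vero cells exposed for 72 h; tested up to 62.5 µg/mL. Viability was read as cellular conversion of MTT to formazan, and IC50 was reported in µM.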

[3] = tested on: Mycobacterium tuberculosis; assay: Antimycobacterial activity against Mycobacterium tuberculosis H37Rv by agar dilution method; type: functional
In short: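 MIC99 was taken as the lowest concentration giving complete inhibition of bacterial growth.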

[4] = tested on: Mycolicibacterium smegmatis; assay: Antimycobacterial activity against Mycobacterium smegmatis ATCC 14468 by agar dilution method; type: functional
In short: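 MC² (M. smegmatis) growth inhibition; MIC99 taken as the lowest concentration giving complete inhibition of bacterial growth, in µM.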

NNC(=O)c1ccncc1 [ISONIAZID]
Log10 cfu [1]: 5.86 | Log10 cfu [2]: 4.71 | IC50 (Vero): > 456 µM | MIC99 [3]: 0.36 µM (≈ 0.0494 µg/mL) | MIC99 [4]: 45.6 µM (≈ 6.25 µg/mL)
